Test results taken from the array DNA melting data of Ke et al. (doi:10.1101/2024.01.08.574731).

Columns and labels:
[1] = folding enthalpy; higher = less favourable; fluorescence melt of hairpins on a sequencing array, two-state fit; conditions: sodium 0.088 M
In short: (§1)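 Cy3 signals were normalised both to pre-quench Cy3 and to control constructs. They came from library hairpins carrying annealed Cy3 and quencher oligos on a sequenced MiSeq flow cell, imaged in 50 mM Na-HEPES pH 8.0, 25 mM NaCl, in 2.5 °C steps up to 60 °C. Bootstrapped two-state fits gave melting temperature and folding enthalpy, and four replicates were combined by inverse variance. Fitted temperatures were then raised by 9.35 °C to match UV melts.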

[2] = melting temperature; fluorescence melt of hairpins on a sequencing array, two-state fit, raised by 9.35 °C to match UV melts; conditions: sodium 0.088 M
In short: as §1

Sequence	folding enthalpy [1]	Tm [2]
GCCCAGCGAAAGCGGAGC ((.(.((....)).).))	-53 kJ/mol	53.1 °C
GGCAGGGAAACCTGCC ((((((....))))))	-127 kJ/mol	69.3 °C
GCTCCTCGAAAGAGAGC (((.(((....))))))	-126 kJ/mol	49.2 °C
GATTACACGAAAGTGATC (((..(((....))))))	-40.3 kJ/mol	26.4 °C
GGTCCGGCGAAAGCCACC (((..(((....))))))	-37.3 kJ/mol	27.1 °C
GATCCTTGGCAGGATC ((((((....))))))	-148 kJ/mol	49.4 °C
AGAACCAGAAATGGTTCT (((((((....)))))))	-132 kJ/mol	55.2 °C
GCGGTTGGAAACGACCGC (((((.(....).)))))	-204 kJ/mol	62.9 °C
GGTGTTGGAAACAGCACC ((((.((....)).))))	-155 kJ/mol	51.8 °C
GACGAGGCGAAAGCCGTC (((..(((....))))))	-36.7 kJ/mol	51.5 °C
GATGATGCGAAAGCAATC (((..(((....))))))	-57.2 kJ/mol	37.6 °C
GATCGGAGTTCCGATC ((((((....))))))	-158 kJ/mol	56.7 °C
GCCATGCGAAAGCCCGGC (((..((....))..)))	-96 kJ/mol	43.1 °C
CGGTACGGAAACGTCCCG (((.(((....))).)))	-105 kJ/mol	46.6 °C
GCCGCAGCGAAAGCTGGC (((..(((....))))))	-40.2 kJ/mol	56.7 °C
GGTTCAGCGAAAGCTACC (((..(((....))))))	-67.1 kJ/mol	32.7 °C
GATCCAGTTTTGGATC ((((((....))))))	-174 kJ/mol	52.4 °C
GATCAACGTTTTGATC ((((((....))))))	-127 kJ/mol	42.8 °C
GTCAGAGGAAACTCCAAC ((..(((....)))..))	-18.7 kJ/mol	17.2 °C
GGCGAAGGAAACTTCACC ((.((((....)))).))	-137 kJ/mol	42.6 °C
GGAGTGCCGAAAGGCTCC (((..(((....))))))	-50.8 kJ/mol	41.9 °C
GAGACTGGAAACAGCCTC (((.(((....))).)))	-99.5 kJ/mol	43.3 °C
GCGTTGCGAAAGCCTCGC (((..((....))..)))	-77.4 kJ/mol	58.1 °C

Sequence	folding enthalpy [1]	Tm [2]
GAACTCGGAAACGGGTTC ((((.((....)).))))	-147 kJ/mol	50.4 °C
TCAACGAAAGTTGA (((((....)))))	-73.4 kJ/mol	52 °C
GCAATGCGAAAGCCCTGC (((..((....))..)))	-43.1 kJ/mol	28.4 °C
GCGCATCGAAAGATACGC (((.(((....))).)))	-162 kJ/mol	54.5 °C
GATGAGCGAAAGCTGATC (((.(((....))).)))	-92.3 kJ/mol	45.9 °C
GATCACCGAGGTGATC ((((((....))))))	-196 kJ/mol	63.5 °C
GGTTACGAAAGTAGTACC ((((((....)))..)))	-61.8 kJ/mol	34.8 °C
GAAACCGAAAGGTCCTTC ((((((....)))..)))	-61 kJ/mol	30.7 °C
GCCGTCGGAAACAACGGC (((((.(....).)))))	-199 kJ/mol	53.9 °C
GGGCCAACGAAAGTTCCC (((..(((....))))))	-60.3 kJ/mol	30.4 °C
GCGTGCGAACGC ((((....))))	-76.2 kJ/mol	69 °C
GGTAGCGAAAGCTTACC ((((((....))).)))	-87.6 kJ/mol	51.6 °C
GAGGACGGAAACGTCTTC ((.((((....)))).))	-74.6 kJ/mol	47.3 °C
GTTTCCGAAAGGAGTAAC ((((((....)))..)))	-52.9 kJ/mol	28.8 °C
GCTTTGCGAAAGCTATGC ((.(.((....)).).))	-52.7 kJ/mol	45.6 °C
GTCACCGAAAGGTTGAC ((((((....))).)))	-113 kJ/mol	51.4 °C
GGGCGGCCGAAAGGCCCC (((..(((....))))))	-43.4 kJ/mol	57.1 °C
GCAATGCGAAAGCTTGGC ((.(.((....)).).))	-79.7 kJ/mol	40.6 °C
GTGAGGGGAAACCCTCGC (.(((((....))))).)	-142 kJ/mol	53.5 °C
GATCGGAGGCCCGATC ((((((....))))))	-143 kJ/mol	56.4 °C
GCTTCCGGAAACGGAAAC (.(((((....))))).)	-61.5 kJ/mol	40.5 °C
GAACGCGGAAACACGTTC (((((.(....).)))))	-191 kJ/mol	48.1 °C
GCAGCGGGAAACCACCGC ((.(.((....)).).))	-59.3 kJ/mol	39.8 °C

Sequence	folding enthalpy [1]	Tm [2]
CGGCCGGAAACGGAACCG ((((((....)))..)))	-110 kJ/mol	46 °C
GTATCGGGAAACTGATAC (((((.(....).)))))	-156 kJ/mol	45.3 °C
GCCGTCGAAAGACAAGGC ((((((....)))..)))	-137 kJ/mol	55.2 °C
GATCGACTGTCGATC ((((((...))))))	-205 kJ/mol	51.4 °C
GACCGAGGAAACTTGGTC ((((.((....)).))))	-136 kJ/mol	50.1 °C
GGCACCCGAAAGGGCGCC (((.(((....))).)))	-133 kJ/mol	69 °C
GGACACGAAAGTGCCTCC ((((((....)))..)))	-70 kJ/mol	42.1 °C
GTTCGAGGAAACTCGAAC (((((((....)))))))	-177 kJ/mol	65 °C
GCGGCTTCCCGC ((((....))))	-110 kJ/mol	58.2 °C
GACTTCGGAAACAAAGTC (((((.(....).)))))	-107 kJ/mol	34 °C
GATCGTAGGAACGATC ((((((....))))))	-129 kJ/mol	52.4 °C
GATCTGTAATCAGATC ((((((....))))))	-157 kJ/mol	48.2 °C
GCTCTACGAAAGTAAAGC (((.(((....))).)))	-95.8 kJ/mol	38.4 °C
GATCTTGCTAAAGATC ((((((....))))))	-159 kJ/mol	53.2 °C
GATCAAGATGTTGATC ((((((....))))))	-117 kJ/mol	43.5 °C
GCAGAAGGAAACTTTTGC (((.(((....))).)))	-130 kJ/mol	37 °C
GTAGTAGGAAACTATTAC (((.(((....))).)))	-74.1 kJ/mol	29.9 °C
GCAAACACGAAAGTGTGC (((..(((....))))))	-64.3 kJ/mol	48.6 °C
GCTCGGCGAAAGCCCCGC ((..(((....)))..))	-18.6 kJ/mol	44.6 °C
GAATGCGAAAGCAGTTTC ((((((....)))..)))	-48.9 kJ/mol	31.3 °C
GACGCCCGAAAGGGAGTC (((.(((....))).)))	-137 kJ/mol	66.7 °C
GTGTTGGAAACAACAC ((((((....))))))	-147 kJ/mol	56.8 °C
GGTTCCCGAAAGGGACC (((.(((....))))))	-96.3 kJ/mol	59.9 °C

Sequence	folding enthalpy [1]	Tm [2]
GACTAGCGAAAGCTCGTC (((.(((....))).)))	-79.7 kJ/mol	48 °C
GTATTAGAAATAATAC ((((((....))))))	-93 kJ/mol	31.9 °C
GCGCCACGAAAGTGTCGC (((.(((....))).)))	-175 kJ/mol	63.3 °C
CGACCGGAAACGGCATCG ((((((....)))..)))	-62.1 kJ/mol	30 °C
GGTCAGGCGAAAGCCACC (((..(((....))))))	-46.8 kJ/mol	35.6 °C
GATCTTTCGGAAGATC ((((((....))))))	-140 kJ/mol	43.9 °C
GGTGGAGGAAACTCTGCC ((..(((....)))..))	-113 kJ/mol	42 °C
GATCCAGATTGGATC ((((((...))))))	-143 kJ/mol	50.6 °C
CGTTGCGGAAACGCTACG (((.(((....))).)))	-140 kJ/mol	56 °C
GGAGTAGGAAACTACCCC ((.((((....)))).))	-102 kJ/mol	35.1 °C
GGCCGAGGAAACCCAGCC (((.(.(....).).)))	-49.3 kJ/mol	29.6 °C
GATCATCAGAATGATC ((((((....))))))	-94.5 kJ/mol	46.9 °C
GTAGGACGAAAGTCTAC (((.(((....))))))	-72 kJ/mol	43 °C
GCGCCTGGAAACAGGTGC ((.((((....)))).))	-195 kJ/mol	64.2 °C
GTGCGCGAAAGCGTCCAC ((((((....)))..)))	-41.4 kJ/mol	36.4 °C
GCACGCGAAAGCGTCTGC ((((((....)))..)))	-46.5 kJ/mol	47.4 °C
GATCTCTATTGAGATC ((((((....))))))	-163 kJ/mol	53 °C
GATCCTATGAGGATC ((((((...))))))	-145 kJ/mol	53.7 °C
GTCCCTCCGAAAGGAGAC (((..(((....))))))	-38.1 kJ/mol	26.4 °C
GTGAAACCGAAAGGTCAC (((..(((....))))))	-85.4 kJ/mol	42 °C
GGGAACGAAAGTTCCCCC ((((((....)))..)))	-37.9 kJ/mol	68.4 °C
GTCTCGGGAAACCAAGAC ((((.((....)).))))	-111 kJ/mol	37.2 °C
GAACACGAAAGTGGTTTC ((((((....)))..)))	-58.6 kJ/mol	35.5 °C
